Here are results for six compounds from ChEMBL document CHEMBL1149749, “Antibacterial activity of totarol and its potentiation” (1992).

≈ marks a conversion by molar mass, not a printed value. Calls of active or inactive are those of the source.

In assay [1] the test system is Cutibacterium acnes. Put plainly: Antibacterial activity against Propionibacterium acnes ATCC 11827 after 2 days by twofold serial dilution method. Type of assay: functional. The settings on record: ATCC 11827, 48 h. The method in brief:
(§1)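 Twofold serial broth dilution in each organism's own medium, DMF held at 1% in all tubes. The highest concentration was 400 µg/ml unless otherwise specified. MIC was taken as the lowest concentration with no visible growth, and determinations were done in duplicate.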

Assay [2] relates to Streptococcus mutans. The assay is described as follows: Antibacterial activity against Streptococcus mutans ATCC 25175 after 2 days by twofold serial dilution method. Type of assay: functional. To be noted: ATCC 25175, 48 h. The gist of the method: as §1
Assay [3] has as its system Bacillus subtilis. Put plainly: Antibacterial activity against Bacillus subtilis ATCC 9372 after 2 days by twofold serial dilution method. Type of assay: functional. To be noted: ATCC 9372, 48 h. The method in brief: as §1
Assay [4] relates to Escherichia coli. Put plainly: Antibacterial activity against Escherichia coli ATCC 13048 up to 400 ug/ml after 2 days by twofold serial dilution method. Type of assay: functional, organism-based. The method in brief: as §1
The subject of assay [5] is Klebsiella aerogenes. Put plainly: Antibacterial activity against Enterobacter aerogenes ATCC 13048 up to 400 ug/ml after 2 days by twofold serial dilution method. In kind it is functional, organism-based. The gist of the method: as §1
The test system of assay [6] is Penicillium chrysogenum. The assay is described as follows: Antifungal activity against Penicillium chrysogenum ATCC 10106 up to 400 ug/ml after 2 days by twofold serial dilution method. In kind it is functional, organism-based. The method in brief:
as §1

In assay [7] the test system is Staphylococcus aureus. Put plainly: Antibacterial activity against penicillin-susceptible Staphylococcus aureus ATCC 12598 after 2 days by twofold serial dilution method. Type of assay: functional. To be noted: ATCC 12598, 48 h. The method in brief: as §1
Assay [8] deals with Candida albicans. The assay is described as follows: Antifungal activity against Candida albicans ATCC 18804 up to 400 ug/ml after 2 days by twofold serial dilution method. In kind it is functional, organism-based. The gist of the method:
as §1

For assay [9], the system named is Corynebacterium ammoniagenes. Put plainly: Antibacterial activity against Brevibacterium ammoniagenes ATCC 6872 after 2 days by twofold serial dilution method. In kind it is functional. The settings on record: ATCC 6872, 48 h. The method in brief:
as §1

For assay [10], the system named is Malassezia. Put plainly: Antifungal activity against Pityrosporum ovale ATCC 14521 up to 400 ug/ml after 2 days by twofold serial dilution method. In kind it is functional, organism-based. The gist of the method:
as §1

The subject of assay [11] is Pseudomonas aeruginosa. The assay is described as follows: Antibacterial activity against Pseudomonas aeruginosa ATCC 10145 up to 400 ug/ml after 2 days by twofold serial dilution method. In kind it is functional, organism-based. The gist of the method: as §1
Assay [12] concerns Saccharomyces cerevisiae. Put plainly: Antifungal activity against Saccharomyces cerevisiae ATCC 7754 up to 400 ug/ml after 2 days by twofold serial dilution method. In kind it is functional, organism-based. The gist of the method:
as §1

Assay [13] relates to Staphylococcus aureus. The assay is described as follows: Antibacterial activity against penicillin-resistant Staphylococcus aureus ATCC 29247 after 2 days by twofold serial dilution method. To be noted: ATCC 29247, 48 h. Type of assay: functional. The method in brief: (§2)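 Twofold serial broth dilution, highest concentration 400 µg/ml. Samples were delivered in DMF, kept at 1% in the medium throughout. MIC was the lowest concentration with no visible growth, determined in duplicate.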

Assay [14] has as its system Corynebacterium ammoniagenes. Put plainly: Antibacterial activity against Brevibacterium ammoniagenes ATCC 6872 up to 400 ug/ml after 2 days by twofold serial dilution method. Type of assay: functional, organism-based. The method in brief:
as §1

Assay [15] has as its system Cutibacterium acnes. Put plainly: Antibacterial activity against Propionibacterium acnes ATCC 11827 up to 400 ug/ml after 2 days by twofold serial dilution method. In kind it is functional, organism-based. The method in brief:
as §1

Assay [16] relates to Staphylococcus aureus. The assay is described as follows: Antibacterial activity against penicillin-susceptible Staphylococcus aureus ATCC 12598 up to 400 ug/ml after 2 days by twofold serial dilution method. In kind it is functional, organism-based. The method in brief:
as §1

The subject of assay [17] is Staphylococcus aureus. Put plainly: Antibacterial activity against penicillin-resistant Staphylococcus aureus ATCC 29247 up to 400 ug/ml after 2 days by twofold serial dilution method. In kind it is functional, organism-based. The method in brief: as §2
In assay [18] the test system is Streptococcus mutans. Put plainly: Antibacterial activity against Streptococcus mutans ATCC 25175 up to 400 ug/ml after 2 days by twofold serial dilution method. Type of assay: functional, organism-based. The method in brief:
as §1

Assay [19] relates to Bacillus subtilis. Put plainly: Antibacterial activity against Bacillus subtilis ATCC 9372 up to 400 ug/ml after 2 days by twofold serial dilution method. In kind it is functional, organism-based. The gist of the method:
as §1

For orientation: MIC means the smallest concentration in the dilution series that meets the test's criterion for growth inhibition. Low values mean a more susceptible organism, high ones a less susceptible organism. Turning to `CC(C)c1c(O)ccc2c1CC[C@H]1C(C)(C)[C@@H](O)CC[C@]21C` [TOTARADIOL], the MIC in assay [1] amounted to 25 µg/mL (≈ 82.7 µM); in assay [2] it was 200 µg/mL (≈ 661 µM); in assay [3] it was 25 µg/mL (≈ 82.7 µM); in assay [7], 50 µg/mL (≈ 165 µM); in assay [9] it was 100 µg/mL (≈ 331 µM). Moreover, the result in assay [4], in assay [5], in [6], in assay [8], in assay [10] and in assay [11] was inactive. The result in [12] was inactive.

For `CC1(C)S[C@@H]2[C@H](NC(=O)Cc3ccccc3)C(=O)N2[C@H]1C(=O)O` [PENICILLIN G], the MIC in [1] was 0.012 µg/mL (≈ 0.0359 µM); in assay [2], 0.049 µg/mL (≈ 0.147 µM); in assay [3] it was 50 µg/mL (≈ 150 µM); in [7], 0.049 µg/mL (≈ 0.147 µM); in [13] it was > 800 µg/mL; in [9], 0.39 µg/mL (≈ 1.17 µM).

Consider `CC(C)c1c(O)ccc2c1CC[C@H]1[C@@](C)(C=O)CCC[C@]21C`, for which the outcome in assay [14], in assay [15], in [16], in assay [4], in [5] and in [6] was inactive. For the same compound, the result in assay [17], in [18], in assay [8], in assay [10], in assay [19] and in assay [11] was inactive. Besides, the result in [12] was inactive.

On to `CC(C)c1c(O)ccc2c1CC[C@H]1[C@@](C)(CO)CCC[C@]21C`, for which the outcome in assay [14], in assay [15], in assay [16], in assay [4], in assay [5] and in assay [6] was inactive. In addition, the result in assay [17], in assay [18], in [8], in assay [10], in assay [19] and in [11] was inactive. For the same compound, in assay [12], the result was inactive.

By MBC is commonly meant the lowest tested concentration that kills the bacteria rather than only halting them. Lower therefore signals greater bactericidal potency. `CC(C)c1c(O)ccc2c1CC[C@H]1C(C)(C)CCC[C@]21C` [TOTAROL]: the MBC was 0.78 µg/mL (≈ 2.72 µM) in assay [1]; 0.78 µg/mL (≈ 2.72 µM) in [2]; 1.56 µg/mL (≈ 5.45 µM) in [3]; 1.56 µg/mL (≈ 5.45 µM) in assay [7]; 6.25 µg/mL (≈ 21.8 µM) in assay [9]. Also, the MIC was 0.39 µg/mL (≈ 1.36 µM) in [1]; 0.78 µg/mL (≈ 2.72 µM) in assay [2]; 1.56 µg/mL (≈ 5.45 µM) in [3]; 1.56 µg/mL (≈ 5.45 µM) in assay [7]; 0.78 µg/mL (≈ 2.72 µM) in assay [13]; 0.78 µg/mL (≈ 2.72 µM) in assay [9]. In addition, the result in assay [4], in [5], in [6], in assay [8], in assay [10] and in [11] was inactive. Also, in assay [12], the result was inactive.

With `CC(C)c1c(O)ccc2c1CC[C@H]1[C@@](C)(C(=O)O)CCC[C@]21C`, the result in assay [14], in assay [15], in assay [16], in [4], in assay [5] and in assay [6] was inactive. The result in [17], in [18], in assay [8], in assay [10], in assay [19] and in assay [11] was inactive. Also, in assay [12], the outcome was inactive.
